Assay results pooled from the literature.
Each line is one published result; the experiments were not run side by side.
AMY2: Pancreatic alpha-amylase (AMY2, Sus scrofa, UniProt P00690)
HSD11B2: 11-beta-hydroxysteroid dehydrogenase type 2 (HSD11B2, Homo sapiens, UniProt P80365)
SIRT2: NAD-dependent protein deacetylase sirtuin-2 (SIRT2, Homo sapiens, UniProt Q8IXJ6)

Structure (SMILES) | target | test | setting | inhibition [%]
CN(O)N=Nc1ccc(S(=O)(=O)Nc2nccs2)cc1 | AMY2 | enzyme activity, inhibitor | 300 µg/mL | 78.9
CN(C)CCCN1c2ccccc2Sc2ccc(Cl)cc21 | HSD11B2 | enzyme activity, inhibitor | 20 µM, lysate | < 40
CC(=S)NCCCC[C@H](NC(=O)OCc1ccccc1)C(=O)N[C@@H](Cc1c[nH]c2ccccc12)C(=O)N[C@@H](CCCCN)C(N)=O | SIRT2 | enzyme activity, inhibitor | 1 µM | 36
Cc1ccc(N(O)N=Nc2ccc(S(=O)(=O)Nc3cc(C)on3)cc2)cc1 | AMY2 | enzyme activity, inhibitor | 300 µg/mL | 78.9
COc1cc(C=Cc2cc(-c3ccc(N(C)C)cc3)nc(O)n2)ccc1O | AMY2 | enzyme activity, inhibitor, absorbance | 2.5 µg/mL | 60
CCCN(O)N=Nc1ccc(S(=O)(=O)Nc2cc(C)on2)cc1 | AMY2 | enzyme activity, inhibitor | 120 µg/mL | 31.6
CCCCCCCCCCC[C@@H](C[C@@H]1OC(=O)[C@H]1CCCCCC)OC(=O)[C@H](CC(C)C)NC=O | Pancreatic triacylglycerol lipase (PNLIP, Sus scrofa, UniProt P00591) | enzyme activity, inhibitor, absorbance | 50 µg/mL | 92.2
Cc1ccc(N(O)N=Nc2ccc(S(=O)(=O)Nc3onc(C)c3C)cc2)cc1 | AMY2 | enzyme activity, inhibitor | 60 µg/mL | 21.1
CCCCNC(=S)NCCCC[C@H](NS(=O)(=O)c1cccc(F)c1)C(=O)N[C@@H](Cc1c[nH]c2ccccc12)C(=O)NC1CCC1 | SIRT2 | enzyme activity, inhibitor | 1 µM | 32
CCCCCCCCCCCCNC(=S)NCCCC[C@H](NC(=O)OCc1ccccc1)C(=O)N[C@@H](Cc1c[nH]c2ccccc12)C(=O)N[C@@H](CC(N)=O)C(N)=O | SIRT2 | enzyme activity, inhibitor | 100 µM | 16
Cc1noc(NS(=O)(=O)c2ccc(N=NN(C)O)cc2)c1C | AMY2 | enzyme activity, inhibitor | 20 µg/mL | 21.1
O=C(NC1CCC1)[C@H](Cc1c[nH]c2ccccc12)NC(=O)[C@H](CCCCNC(=S)NCc1n[nH]c(=S)o1)NS(=O)(=O)c1cccc(F)c1 | SIRT2 | enzyme activity, inhibitor | 30 µM | 11
CCCN(O)N=Nc1ccc(S(=O)(=O)Nc2nccs2)cc1 | AMY2 | enzyme activity, inhibitor | 240 µg/mL | 63.2
O=C(c1ccc(Cl)cc1)N(Cc1ccccc1)C1CCCCC1 | Amine oxidase [flavin-containing] A (Maoa, Rattus norvegicus, UniProt P21396) | cell-free assay | 10 µM | 5.1
CC(=S)NCCCC[C@H](NC(=O)OCc1ccccc1)C(=O)N[C@@H](Cc1c[nH]c2ccccc12)C(=O)N[C@@H](CCC(=O)O)C(N)=O | SIRT2 | enzyme activity, inhibitor | 10 µM | 39
COc1cc(C=CC(=O)CC(c2ccc(N(C)C)cc2)n2ccnc2)ccc1O (centres unmarked) | AMY2 | enzyme activity, inhibitor, absorbance | 1.25 µg/mL | 58.2
CCN(O)N=Nc1ccc(S(=O)(=O)Nc2cc(C)on2)cc1 | AMY2 | enzyme activity, inhibitor | 20 µg/mL | 26.3
CN(CCOc1ccc(CC2SC(=O)NC2=O)cc1)c1ccccn1 (centres unmarked) | HSD11B2 | enzyme activity, inhibitor | 20 µM, lysate | < 40
COc1cc(C=Cc2cc(-c3ccccc3)nc(O)n2)ccc1O | AMY2 | enzyme activity, inhibitor, absorbance | 1.25 µg/mL | 58.1
CC/C(=N\NC(=O)NCc1cccc(O)c1)c1ccc(O)c(C)c1O | Fibroblast growth factor receptor 3 (FGFR3, Homo sapiens, UniProt P22607, K650E) | enzyme activity, inhibitor | 0.1 µM | 1.3
COc1cc(C=CC(=O)CC(c2ccc([N+](=O)[O-])cc2)n2ccnc2)ccc1O (centres unmarked) | AMY2 | enzyme activity, inhibitor, absorbance | 2.5 µg/mL | 62.6
Oc1cccc(Nc2nc(-c3ccc(F)cc3F)cs2)c1 | Muscarinic acetylcholine receptor M2 (CHRM2, Homo sapiens, UniProt P08172) | cell-free assay | 10 µM | -43.3
O=C(O)CN1CCN(CC(=O)O)CCN(CC(=O)O)CC1 | Hydroxyacylglutathione hydrolase, mitochondrial (Homo sapiens, UniProt Q16775) | cell-free assay | 100 µM | 0.85
